The full list was thinned out, with hits kept by preference.
INS promoter act = TRM-6 insulin promoter activation | TRM-6 cells (human fetal islet line), insulin promoter eGFP reporter, imaging; plate-scaled: unstimulated 0, stimulated control 100 | activation, % at 2 µM | AID 1296 | 130,000 compounds, 0.81% hits;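 active = activation at 2 µM above a set limit, confirmed on inspection of the cell images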;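 note: share of cells whose green reporter signal exceeds an intensity cutoff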
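test system = TRM-6 insulin promoter–eGFP reporter cells | benchmarks = stimulated versus unstimulated wells as plate controls | read-out basis = percent cells above green-intensity threshold, converted to percent activation versus plate controls | detection = fixed-cell fluorescence microscopy, eGFP plus Hoechst | incubation = tamoxifen pre-incubation 15 h overnight, then compound exposure 48 h at 37 °C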
* = called active by the depositor.

SMILES | INS promoter act
COC(=O)NNC(=O)c1ccccc1C | 9
CCN(CC)CCNC(=O)C(=O)NCC1OCCN1S(=O)(=O)c1ccc2c(c1)OCCO2 (stereo not drawn) | -9
CCCCNC(=S)N1CCn2cccc2C1c1ccccc1 (stereo not drawn) | 0
Cc1cc(OCC(=O)N2CCCC2)cc(C)c1Cl | 131
COc1ccc(CNC(=O)CSc2nnc(C(F)(F)F)n2C)cc1 | 0
Cc1ccccc1OCC(=O)Nc1cccc2nsnc12 | -43
COc1ccccc1Nc1nnc(C)c(=O)[nH]1 | -7
C#C[C@]1(O)CC[C@H]2[C@@H]3CCc4cc(OC)ccc4[C@H]3CC[C@@]21C | -5
CC1(c2ccccc2)NC(=O)N(CC(=O)Nc2cccc(C#N)c2)C1=O (stereo not drawn) | 4
O=C(CCN1CCN(Cc2ccccc2)CC1)Nc1ccccc1Cl | -3
CN(C)C(=O)N1CCCC(C(=O)NCc2ccccc2Cl)C1 (stereo not drawn) | -8
COc1ccc(Cn2c(-c3ccc(OC)cc3)nc3ccccc32)cc1 | 9
CCOC(=O)C1C(C#N)=C(N)OC(C)=C1c1ccncc1 (stereo not drawn) | 3
CCN(CC)S(=O)(=O)c1ccc(NS(=O)(=O)c2ccc(F)cc2)cc1 | -7
O=C(Nc1cccc2cccnc12)c1ccc2c(c1)OCCO2 | 7
Cc1ccccc1-c1nc(Cc2ccc(Cl)cc2)no1 | 103*
CC(NC(=O)Cn1cc(C(F)(F)F)ccc1=O)c1ccc(F)cc1 (stereo not drawn) | 0
COc1ccccc1-n1c(C)cc(C=O)c1C | -7
O=S(=O)(NCc1ccco1)c1cccc(S(=O)(=O)N2CCOCC2)c1 | 0
CCOC(=O)c1nn(C)c(C)c1Cl | -8
CC(=O)Nc1ccnc(-c2cccnc2)n1 | 187*
CC(C)C(NS(=O)(=O)c1cccs1)C(=O)NCc1ccc2c(c1)OCO2 (stereo not drawn) | 162*
COc1ccccc1NS(=O)(=O)c1cc(C)ccc1C | 10
CC1CCN(C(=O)c2ccc(SCc3ccccc3F)c([N+](=O)[O-])c2)CC1 | -5
CC(Sc1nc(NCc2ccccc2)nc(N2CCOCC2)n1)C(=O)Nc1ccccc1 (stereo not drawn) | 8
SMILES | INS promoter act
COc1ccc(/C(O)=C2/C(=O)C(=O)N(CCN(C)C)C2c2cccnc2)cc1OC (stereo not drawn) | 7
O=C(NCc1cccnc1)c1noc2c1CCCC2 | 3
Cc1cnc(C)c(N(C)NC(=S)Nc2ccccc2)n1 | 485*
O=C1CC(c2ccc(F)cc2)Sc2nc(-c3ccccc3)c(-c3ccccc3)n21 (stereo not drawn) | 107
CCSc1ncc(C)cc1[N+](=O)[O-] | -6
O=C(C1=C(O)C(=O)N(CCCN2CCOCC2)C1c1ccccn1)c1cc2ccccc2o1 (stereo not drawn) | 0
COc1ccc2[nH]c(=O)c(CN(C(=O)c3ccccn3)c3ccccc3)cc2c1 | 200*
CCOC(=O)C1=C(CSc2nc(-c3ccccc3)ccc2C#N)OC(N)=C(C#N)C1c1ccc(OC)cc1 (stereo not drawn) | 84*
O=C(Nc1cc2c(cc1Br)OCCCO2)c1ccccc1 | 0
COc1ccc(CN(C)c2nc(-c3cccnc3)nc3ccccc23)cc1OC | 7
O=C(c1ccc(S(=O)(=O)Cc2ccccc2F)c([N+](=O)[O-])c1)N1CCCC1 | 0
NC(=O)CSc1nnc(COc2ccccc2)n1CCc1ccccc1 | -6
O=C(N/N=C/C=C/c1ccccc1)c1ccc(Br)cc1 | 10
Cc1ccc2nc(/C(C#N)=C\c3ccc(N4CCOCC4)o3)[nH]c2c1 | 456*
Fc1ccc(C(c2nnnn2Cc2ccco2)N2CCN(C3CCCCC3)CC2)cc1 (stereo not drawn) | 89*
Cc1cc(C(=O)Nc2ncc(C)s2)c2ccccc2n1 | -5
COC(=O)C1=C(C)Nc2nnnn2C1c1ccccc1Cl (stereo not drawn) | 8
C=CCn1c(COc2cccc3cccnc23)nnc1SCC(=O)O | 0
Cc1c(NC(=O)c2cc3ccccc3oc2=O)c(=O)n(-c2ccccc2)n1C | 4
COc1cccc(N=C(N)N)c1 | 7
c1cncc(CNc2nc(N3CCOCC3)nc(N3CCOCC3)n2)c1 | 3
O=C(CSc1nc2ccccc2o1)Nc1ccc(N2CCOCC2)cc1 | 0
CCc1cccc(CC)c1NC(=O)CO/N=C(\C)c1cccs1 | 0
CN(Cc1cn(C)c2ccccc12)C(=S)Nc1cc(F)cc(F)c1 | -8
CC(C)(C)C1CCc2c(C(=O)NNC(=O)CCC(=O)O)csc2C1 (stereo not drawn) | -7
CCCC1CC(C)(C(=O)CSc2n[nH]c(-c3ccccc3)n2)OC1=O (stereo not drawn) | 207
O=C(NC12CC3CC(CC(C3)C1)C2)c1ccc(-c2ccccc2Cl)o1 | 219*
CC(C)CCNC(=O)CN(C(=O)CCC(=O)Nc1ccccn1)c1ccc2c(c1)OCO2 | -6
COc1ccc(NC(=O)CC(C)c2ccccc2)c([N+](=O)[O-])c1 (stereo not drawn) | 443*
O=C(Nc1cccc2c1CCCC2)c1cc([N+](=O)[O-])cc([N+](=O)[O-])c1 | -7

Screens deposited in PubChem by Columbia University Molecular Screening Center.
